From PubChem BioAssay
Most compounds without a hit are left out; they make up all but 3.1% or so of the library.
HSF1 activator – HSF-1 activators, primary screen, NIH3T3-HGL cells, MG132 stress, luminescence, single point | AID 504408, 2011 | activation, % at 9 µM | NIH3T3-HGL HSF-1 luciferase reporter, 8 h; 100% = twice DMSO control signal | hit rate 1.7% among 300,000;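 active = mean replicate activation of at least 50% with a set share of replicates each reaching 50%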;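 also: 0% = median of the neutral control wells and 100% = twice that signal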
Hsp70 activator – Hsp70 transcriptional activators, primary screen, cell-based, HeLa, Hsp70 promoter luciferase, luminescence, 10 µM; HeLa Hsp70 promoter luciferase reporter; scaled: vehicle 0, proteasome-inhibitor control 100%; activation, % at 10 µM; hit rate 0.04% among 200,000;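 active = activation above the mean across all tested compounds plus 3 SD, cutoff set per campaign, cut at about 5.5% in these data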;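 also: 100% = MG132 at 30 µM as the positive control and 0% = DMSO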
HKDC1 inhibitor – HKDC1 hexokinase inhibitors, primary screen, biochemical, fluorescence, uHTS. recombinant HKDC1, G6PDH/diaphorase resazurin coupled fluorescence. inhibition, % at 20 µM. hit rate 0.16% among 340,000. AID 493160, 2011;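 active = inhibition above about 35% when tested at 20 µM, limit read from the data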;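 also: plate controls were DMSO wells with enzyme for no effect and DMSO wells lacking enzyme for full effect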
Target sequence (Q2TB90 whole entry, looked up): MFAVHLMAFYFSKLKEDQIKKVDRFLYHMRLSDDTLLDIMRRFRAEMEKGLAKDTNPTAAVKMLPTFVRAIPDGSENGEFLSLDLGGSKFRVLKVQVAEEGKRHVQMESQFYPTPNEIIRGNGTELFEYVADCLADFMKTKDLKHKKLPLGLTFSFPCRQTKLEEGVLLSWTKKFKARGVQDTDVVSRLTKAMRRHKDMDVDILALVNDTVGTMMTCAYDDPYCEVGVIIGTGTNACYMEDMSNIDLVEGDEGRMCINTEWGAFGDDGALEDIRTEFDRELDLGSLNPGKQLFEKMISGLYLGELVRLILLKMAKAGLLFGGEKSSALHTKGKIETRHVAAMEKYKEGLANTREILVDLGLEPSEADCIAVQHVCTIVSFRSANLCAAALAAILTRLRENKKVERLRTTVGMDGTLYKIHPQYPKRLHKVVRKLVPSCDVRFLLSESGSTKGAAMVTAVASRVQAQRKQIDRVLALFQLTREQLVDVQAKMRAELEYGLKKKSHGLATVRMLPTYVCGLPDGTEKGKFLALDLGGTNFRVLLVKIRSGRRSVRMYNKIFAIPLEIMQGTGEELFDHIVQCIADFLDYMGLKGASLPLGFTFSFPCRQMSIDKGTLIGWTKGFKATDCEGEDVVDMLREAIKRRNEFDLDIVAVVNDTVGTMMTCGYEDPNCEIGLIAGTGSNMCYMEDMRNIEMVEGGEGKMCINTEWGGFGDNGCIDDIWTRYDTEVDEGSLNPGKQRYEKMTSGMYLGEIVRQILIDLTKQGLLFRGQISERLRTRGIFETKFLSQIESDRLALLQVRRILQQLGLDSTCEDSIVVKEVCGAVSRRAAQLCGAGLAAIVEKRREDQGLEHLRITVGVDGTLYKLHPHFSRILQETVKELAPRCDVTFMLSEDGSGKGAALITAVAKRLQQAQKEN
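Test system: Recombinant HKDC1 (HK5) hexokinase enzyme, produced in-house | Input: HKDC1 at 5 µg/mL | Buffer or medium: Tris pH 8.0 buffer with MgCl2, Tween-20, BSA, BME | Schedule: 90 min reaction incubation at room temperature, dark | Technique: Resazurin-to-resorufin fluorescence via G6PDH and diaphorase coupling, 525/613 nm | Controls: DMSO wells with and without enzyme mix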
Tb hexokinase – Trypanosoma brucei hexokinase 1 inhibitors, primary screen, biochemical, G6PDH-coupled NADH absorbance, MLSCN library | AID 1430, 2008 | hexokinase 1 [Trypanosoma brucei] | recombinant TbHK1, G6PDH-coupled NADH A340 | inhibition, % at 10 µM | hit rate 0.11% among 220,000;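 active = inhibition of 50% or more in the single-dose primary screen; inactive = inhibition below 50%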
HSF1 inhib – HSF1 inhibitors in luciferase reporter cells, primary screen, cell-based, NIH3T3, luminescence | NIH3T3-HGL HSE-luciferase, MG132-induced, luminescence 8 h; stronger effect = lower value | activity change, negative = inhibition, % at 7.5 µM (by protocol) | hit rate 0.77% among 300,000 | AID 2098, 2009;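 active = more than half of replicate wells show activity change below -50%, luminescence cut by over half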;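 also: luciferase reports HSF-1 transcriptional activity via heat shock element; 0% = median of DMSO wells and -100% = zero luminescence signal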
HSP90 inh – HSP90 inhibitors, primary screen, cell lysate, luminescence; Heat shock protein HSP 90 (rabbit reticulocyte lysate; luciferase refolding); Rabbit reticulocyte lysate, luciferase refolding luminescence, 3 h; inhibition, % at 5.6 µM; hit rate 0.91% among 290,000; AID 1789, 2009;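 active = inhibition above the screen-wide mean plus 3 SD, computed separately per campaign, cut at about 16% in these data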;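 also: 0% = DMSO wells and 100% = 60 µM geldanamycin wells; inhibitors lower the luminescence because luciferase stays unfolded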
Starred values were filed as active, the others as inactive; x = no result shown.

SMILES	HSF1 activator	Hsp70 activator	HKDC1 inhibitor	Tb hexokinase	HSF1 inhib	HSP90 inh
Nc1cccc(-c2nc3ccccc3s2)c1	28.2	0.3	-4.1	-8.2	11.4	-2.8
O=C(N/N=C/c1ccccc1F)c1csc2c1CCCC2	65.4*	0.1	3.2	1.9	46.2	1.0
COc1cccc(C(=O)CSc2nccn2C)c1	39.5	x	-3.4	x	27.0	2.1
Cc1ccc(NC(=O)COC(=O)Cn2ccc(=O)[nH]c2=O)cc1C	x	x	5.9	x	x	x
NNC(=O)c1ccc(O)cc1O	-90.8	-0.1	-7.3	25.1	-87.9*	1.1
CCOc1ccc(OCc2ccc(C(=O)NCC3CCCO3)o2)cc1 (configuration not stated)	2.2	-0.3	2.3	1.5	3.5	16.3*
CCCNC(=O)C1(S(=O)(=O)c2ccccc2)CC=CC1	-12.0	x	-7.9	x	-1.1	-1.0
CC(=O)c1cccc([N+](=O)[O-])c1	x	x	0.7	x	x	x
N#Cc1ccc(OCCN2CCc3ccccc3C2)cc1	84.6*	x	-2.0	x	37.0	x
Oc1ccc(Cc2ccccc2)c2cccnc12	x	x	-29.5	x	x	x
CCN(CC)C(=N)/C(C#N)=N/Nc1ccc(C)cc1	57.1*	x	-3.2	-31.9	29.6	5.5
CCOc1ccc(C2C3=C(CCCC3=O)Nc3ccc4ncccc4c32)cc1 (configuration not stated)	67.8*	x	7.4	-21.4	32.6	-1.5
O=C(c1ccc(F)cc1)N1CCCC(N2CCN(Cc3ccc4c(c3)OCO4)CC2)C1 (configuration not stated)	-63.2	x	-0.4	x	-54.1*	-1.1
COc1ccccc1NC(=O)c1ccccc1C(=O)N(C)Cc1ccccc1	x	x	-4.3	x	x	x
CC1(C)S[C@@H]2[C@H](NC(=O)C(NC(=O)N3CCNC3=O)c3ccccc3)C(=O)N2[C@H]1C(=O)O (some centres not stated)	4.1	x	-4.6	x	-0.8	-3.4
COc1ccc(OC)c(NC(=O)CN2C(=O)C(C)N(c3ccc(C)cc3)C2=O)c1 (configuration not stated)	x	x	1.4	x	x	x
CCS(=O)(=O)Nc1ccc(-c2nc3cccnc3s2)cc1	-54.3	-0.3	4.8	-58.7	-41.0	35.5*
COc1ccc(-c2c(C)nn3c(Cl)c(C)c(C)nc23)cc1	59.6*	x	-5.0	x	29.1	0.0
COC(=O)c1nccnc1N	x	x	-5.4	x	x	x
CC(=O)Nc1nc(-c2ccc3ccccc3c2)cs1	87.2*	x	1.2	x	43.1	2.9
COc1ccc(NC(=O)CCc2nnc3ccc(NCc4ccc5c(c4)OCO5)nn23)cc1	66.3*	x	1.1	x	23.3	4.7
O=C(c1cccc(Cl)c1)N1CCN(Cc2ccc3c(c2)OCO3)CC1	-5.4	x	-4.5	x	2.8	1.4
Oc1c(Br)cc(Br)cc1C=Nc1ccc2c(c1)OCCO2	-79.6	0.0	7.2	-6.3	-79.3*	-2.1
Cc1ccc(O)c(-c2cc(-c3ccccc3[N+](=O)[O-])[nH]n2)c1	59.1*	-0.1	-4.7	24.4	42.0	-3.6
COc1ccc(C(=O)/C=C2\Sc3ccccc3N2C)cc1	56.1*	-0.1	-5.3	-10.2	21.6	-0.4
SMILES	HSF1 activator	Hsp70 activator	HKDC1 inhibitor	Tb hexokinase	HSF1 inhib	HSP90 inh
O=C(NNc1ncnc2ccccc12)c1cccc(Cl)c1	59.6*	x	1.4	-19.0	20.9	3.4
COc1ccc(-c2csc(NC(=S)NC(=O)/C=C/c3ccco3)n2)cc1OC	15.5	-0.3	1.1	-40.4	-2.1	5.5
Cc1cccc(N2CC(C(=O)Nc3ccc4c(c3)OCCO4)CC2=O)c1C (configuration not stated)	-32.4	x	-6.3	x	-18.4	-2.6
O=C(Nc1ccc2ccccc2n1)c1ccccc1	36.6	x	-6.9	x	25.6	11.5
Cc1ccc(C(=O)NCCSC(C)(C)C)cc1[N+](=O)[O-]	28.4	-0.2	-7.5	-4.4	15.2	-4.0
O=C(c1cc(-c2ccc(F)cc2)on1)N1CCOCC1	43.7	x	0.7	x	29.9	10.3
CCOc1ccc(OCc2ccc(C(=O)NN)o2)cc1	23.7	x	-8.4	-1.5	7.9	16.2*
CNC(=O)C1C(=S)NC(N)=C(C#N)C1c1ccccc1 (configuration not stated)	-74.5	-0.3	1.8	-13.4	-72.2*	1.6
Cc1onc(-c2ccccc2)c1C(=O)c1ccccc1	6.4	x	0.9	30.1	-6.5	0.0
O=C(Cc1ccccc1F)Nc1ccc(S(=O)(=O)N2CCCC2)cc1	x	x	0.2	x	x	x
CCOC(=O)C1(CC2CCCCO2)CCN(Cc2nc3ccccc3[nH]2)CC1 (configuration not stated)	-97.1	-0.1	-15.5	-2.5	-97.2*	1.5
Cc1ccc2nc(NCc3ccccc3)c(C=O)c(=O)n2c1	90.3*	-0.1	-7.8	-4.0	56.9	1.4
O=C(c1ccc(NS(=O)(=O)c2cccc(F)c2)cc1)N1CCCC1	-13.1	x	-3.6	x	-2.1	-2.4
O=C(Nc1cccc(Cl)c1)C1CCCN(S(=O)(=O)c2ccc(F)cc2)C1 (configuration not stated)	89.4*	-0.1	11.6	-2.9	43.7	-1.9
CCCN(C(=O)CCSc1ccc(F)cc1)c1c(N)n(Cc2ccccc2)c(=O)[nH]c1=O	2.1	x	-2.2	x	-6.6	-4.0
CC1=Nc2ccccc2/C1=C/c1nc(-c2ccc(C)s2)oc1O	58.3*	-0.1	-1.7	4.6	50.6	1.1
CCCC(=O)Nc1cnc(NC(=O)c2cccc(F)c2)cc1C	5.7	-0.3	-3.5	-0.4	5.6	16.7*
O=[N+]([O-])c1ccc(-c2cn(-c3ccccc3F)c(=S)[nH]2)cc1	60.3*	-0.3	-1.0	-2.2	36.2	3.1
CC1=C(/C=C/C(=O)O)C(C)(C)CCC1	64.9*	-0.2	-11.4	-0.2	28.5	5.3
Cc1ncn(-c2ccccc2)c1-c1ccccc1	7.4	x	-1.5	x	-0.3	x
CC(CC(=O)N1CCc2ccccc21)n1cccn1 (configuration not stated)	-5.2	x	-2.4	x	-6.1	1.1
O=[N+]([O-])c1ccc(O)c(C=Nc2ccc3oc(Cc4ccc(Cl)cc4)nc3c2)c1	-77.7	-0.3	x	-17.6	-73.5*	1.1
O=C(COC(=O)C1C2CC3OC(=O)C1C3C2)Nc1cccc(Cl)c1 (configuration not stated)	-71.7	x	-2.0	x	-63.7*	-4.2
O=C(/C=C/c1ccc(Cl)cc1)c1ccc([N+](=O)[O-])o1	19.3	x	53.9*	x	24.0	x
